{"data": "Measurements from different studies", "target": "Serine/threonine-protein kinase STK11 (STK11, Homo sapiens, UniProt Q15831)", "One construct used (Q15831 1-433)": "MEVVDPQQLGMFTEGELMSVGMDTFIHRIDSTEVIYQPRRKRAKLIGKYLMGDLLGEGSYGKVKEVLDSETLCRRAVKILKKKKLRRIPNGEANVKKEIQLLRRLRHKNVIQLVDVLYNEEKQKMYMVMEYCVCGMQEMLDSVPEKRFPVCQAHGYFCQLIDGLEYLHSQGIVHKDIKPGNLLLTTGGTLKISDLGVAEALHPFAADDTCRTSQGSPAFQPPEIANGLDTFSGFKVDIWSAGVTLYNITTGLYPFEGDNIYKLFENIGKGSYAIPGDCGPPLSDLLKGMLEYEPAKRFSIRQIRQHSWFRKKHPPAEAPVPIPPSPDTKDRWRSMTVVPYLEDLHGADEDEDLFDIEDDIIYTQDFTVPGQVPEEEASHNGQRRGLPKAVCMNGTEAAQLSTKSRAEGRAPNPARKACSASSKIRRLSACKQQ", "note": "Each line is one published result; the experiments were not run side by side."}
{"SMILES": "FC(F)(F)Oc1cccc(-c2cnc3ccc(-c4ccncc4)nn23)c1", "test": "cell-free assay, competition with immobilised ligand", "conditions": "5 µM", "remaining binding [%]": 72}
{"SMILES": "O=C(c1ccc(Nc2ncc(Cl)c(-c3ccc(Cl)s3)n2)cc1)N1CCC(N2CCCC2)CC1", "test": "binding, competition with immobilised ligand", "conditions": "1 µM", "remaining binding [%]": 7.2}
{"SMILES": "O=C(O)[C@H]1[C@H](Cn2nnc3ccccc3c2=O)CC[C@@H]1C(=O)c1ccc(OCCC2CCOCC2)cc1", "test": "cell-free assay, competition with immobilised ligand", "conditions": "1 µM", "remaining binding [%]": 76}
{"SMILES": "O=C(NCC1CCOCC1)c1n[nH]cc1NC(=O)c1c(F)cccc1F", "test": "binding, competition with immobilised ligand", "conditions": "1 µM", "remaining binding [%]": 100}
{"SMILES": "Cc1cnc(Nc2ccc(C(=O)N3CCC(N4CCCC4)CC3)cc2)nc1-c1cc2ccccc2s1", "test": "binding, competition with immobilised ligand", "conditions": "1 µM", "remaining binding [%]": 2.5}
{"SMILES": "CS(=O)(=O)N1CCCC(NC(=O)[C@H](CCC2CCCCC2)NC(=O)c2ccc(CNc3ncnc4c3nnn4-c3ccccc3)cc2)C1 (stereo partly shown)", "test": "cell-free assay, competition with immobilised ligand", "conditions": "0.1 µM", "remaining binding [%]": 100}
{"SMILES": "c1cncc(-c2cccc(Nc3nccc(NC4CCCCC4)n3)c2)c1", "test": "binding, competition with immobilised ligand", "conditions": "10 µM", "remaining binding [%]": 100}
{"SMILES": "CC(=O)C1=C(C)N(c2cccc(C(F)(F)F)c2)C(=O)N[C@@H]1c1ccc(C#N)nc1", "test": "cell-free assay, competition with immobilised ligand", "conditions": "1 µM", "remaining binding [%]": 72.8}
{"SMILES": "CN(C)c1nccc(-c2cnn3ncccc23)n1", "test": "binding", "conditions": "1 µM", "remaining binding [%]": 100}
{"SMILES": "COc1cnc(Nc2cccc(S(N)(=O)=O)c2)nc1N1CCN(c2ccccc2)C(=O)C1", "test": "binding, competition with immobilised ligand", "conditions": "1 µM", "remaining binding [%]": 100}
{"SMILES": "N[C@H]1CCN(c2nccc(-c3cnn4ncccc34)n2)C1", "test": "binding", "conditions": "1 µM", "remaining binding [%]": 65}
{"SMILES": "C[C@@H]1CN(c2ccc3ncc(-c4ccc5[nH]nc(C6CC6)c5c4)n3n2)C[C@H](C)O1", "test": "binding, competition with immobilised ligand", "conditions": "0.5 µM", "remaining binding [%]": 94}
{"SMILES": "CN(C)C(=O)Cn1cc(-c2nc([C@@](C)(c3ccc(-c4cnc(N)nc4)cc3)C3CC3)no2)cn1", "test": "cell-free assay, competition with immobilised ligand", "conditions": "1 µM", "remaining binding [%]": 77}
{"SMILES": "CN(C)c1ncc(F)c(-c2cnn3ncccc23)n1", "test": "binding", "conditions": "1 µM", "remaining binding [%]": 100}
{"SMILES": "CO[C@H]1CC[C@H](CNc2ccc(S(=O)(=O)NC(=O)c3ccc(N4CCN(CC5=C(c6ccc(Cl)cc6)CC(C)(C)CC5)CC4)cc3Oc3cnc4[nH]ccc4c3)cc2[N+](=O)[O-])CC1", "test": "cell-free assay, competition with immobilised ligand", "conditions": "1 µM", "remaining binding [%]": 59}
{"SMILES": "F[C@@H]1CCN(c2nccc(-c3cnn4ncccc34)n2)C1", "test": "binding", "conditions": "1 µM", "remaining binding [%]": 100}
